# Bioassay records: PubChem BioAssay, several laboratories
# Hits are enriched below; roughly 2.6% of the tested compounds scored in any of these assays.
# KCC2 mod: modulators of human KCC2 chloride dependent transport | KCC2 cells, thallium flux FluoZin-2 fluorescence | AID 1456 | 190,000 compounds, 2.2% hits | Q9H2X9 | B-score of Tl+ flux slope (higher = more flux/activation; lower = inhibition) at 10 µM;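 active = thallium flux slope and its plate-corrected score both differing from the plate sample mean at a set confidence after two filtering rounds, in either direction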;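 also: slope of fluorescence scaled to starting intensity during 10 to 20 s after thallium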
# CHT allo act: allosteric activators of human choline transporter CHT; Q9GZV3; CHT-expressing cells, membrane potential dye, choline EC20; stronger effect = higher value; LV-AA mutant CHT in HEK293 cells; B-score at 10 µM; 310,000 compounds, 0.49% hits; AID 488977;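 active = initial fluorescence not abnormally high and integrated response B-score, plate-corrected, over 3 SD above library mean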
# Rad51 HR inh: blocks human Rad51 in homologous recombination; AID 1385; hRad51 DNA strand exchange, fluorescence dequenching; inhibition, % at 10 µM; 200,000 compounds, 0.085% hits; Q06609;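 active = inhibition above 40% at the single screening dose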;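 also: 0% = DMSO control wells and 100% = blanks with heterologous ssDNA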
#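 Test system: preformed human Rad51 ssDNA filaments. Compound dosing: single dose, 10 µM final compound. Incubation: filaments 15 min 37 °C, then compound 30 min. Technique: FRET fluorescence dequenching, excitation 485 nm, emission 520 nm. Read-out basis: percent inhibition from fluorescence, normalised to plate control and blank means. Benchmarks: plate controls and plate blanks.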
# CHT inh: human CHT choline transport inhibition | Q9GZV3 | CHT-expressing cells, membrane potential dye, choline response; stronger effect = lower value | B-score at 10 µM | 310,000 compounds, 0.86% hits | AID 488975;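 active = B-score over 3 SD under the library average, and starting fluorescence ratio not unusually high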;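 also: choline stimulus applied at its EC90 after an EC20 pre-addition; B-score computed on integrated fluorescence ratio after choline addition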
# KCC2 secondary: confirmation of human KCC2 transport modulators. shares compounds with KCC2 mod. HEK293-KCC2, thallium flux, FluoZin2 fluorescence; stronger effect = higher value. normalised thallium flux (F/F0 slope) at 10 µM. 3,700 compounds, 15% hits;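 active = thallium flux slope above the same plate's solvent-only control mean plus 3 SD; inconclusive = the two replicate wells disagree; inactive = no significant difference from solvent-only control wells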
# KCC2 bumet counter: thallium flux persisting under bumetanide in KCC2 cells, counter-screen secondary assay. shares compounds with KCC2 mod. HEK293-KCC2 + bumetanide/ouabain, thallium flux FluoZin2; stronger effect = higher value. normalized thallium flux at 10 µM. 3,700 compounds, 49% hits. AID 1714;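 active = thallium entry rate above the same plate's blocked-transporter control wells by more than 3 SD; inconclusive = the two repeat wells disagree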;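 also: raw slope of fluorescence over initial fluorescence between 10 and 20 s after thallium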
# KCC2 secondary2: confirmation of human KCC2 transport modulators. shares compounds with KCC2 mod. HEK293-KCC2, thallium flux FluoZin2 fluorescence; actives lie on both sides; F/F0 rise rate, 10–20 s post-thallium. normalized thallium flux at 10 µM. 3,700 compounds, 23% hits;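 active = thallium flux slope more than 3 SD above or below the plate's solvent-only control mean, mostly below; inconclusive = the two repeat wells disagreed; inactive = no significant shift from solvent-only controls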;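 also: raw slope with 0.1% DMSO as baseline and bumetanide as block control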
# HEK293 Tl flux: counter-screen for KCC2 modulators: effect in parental HEK293 cells; shares compounds with KCC2 mod; thallium flux rate (normalised fluorescence) at 10 µM; thallium flux FluoZin2, ouabain; baseline-ratio fluorescence slope, 10–20 s after thallium; 3,700 compounds, 46% hits; AID 1716;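 active = thallium flux rate significantly above the same plate's solvent-only control wells, beyond their mean plus 3 SD; inconclusive = the two replicate wells gave conflicting results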
# KCC2 retest ouab: modulates human KCC2 on retest with ouabain; shares compounds with KCC2 mod; HEK293-KCC2, thallium flux FluoZin2 fluorescence; bidirectional: low = inhibitor, high = activator; 3,700 compounds, 48% hits; AID 1717; raw Tl+ flux slope (below DMSO = inhibition, above = activation) at 10 µM;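 active = thallium flux slope beyond 3 SD from same-plate DMSO control mean in most replicates, usually higher, sometimes lower; inconclusive = repeat tests gave conflicting results; inactive = no significant difference from controls in most replicates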;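 also: slope of initial-normalized fluorescence between seconds 10 and 20 after thallium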
# HEK293 Tl flux2: parental HEK flux effect, counter-screen 2; HEK293 parental, thallium flux FluoZin-2 fluorescence slope; thallium flux slope at 10 µM; 3,700 compounds, 33% hits; shares compounds with KCC2 mod;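 active = thallium flux slope above the same plate's solvent-control mean plus 3 SD in both duplicate wells; inconclusive = duplicate wells that disagreed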;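 also: run without ouabain in cells lacking the KCC2 cotransporter; slope of fluorescence scaled to its starting value between 10 and 20 s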
# An asterisk follows results filed as active; i = inactive; ? = inconclusive; / = no result given.
SMILES,KCC2 mod,CHT allo act,Rad51 HR inh,CHT inh,KCC2 secondary,KCC2 bumet counter,KCC2 secondary2,HEK293 Tl flux,KCC2 retest ouab,HEK293 Tl flux2
Cn1c(C(=O)NCCCN2CCN(c3ccccc3F)CC2)cc2c(=O)n(C)c3ccccc3c21,-3.1,i,3,i,0.0074,0.0046,0.024*,0.0076,?,0.011
Cc1ccc(Nc2c([N+](=O)[O-])c(=O)oc3ccccc23)cc1C,-2.8*,i,8,i,0.018,0.0042,0.03,?,0.014,0.009
O=C(CCCn1ncn2c(cc3occc32)c1=O)N1CCc2ccccc2C1,-2.8*,i,0,i,0.0053,0.0049,0.024*,0.0074,?,0.011
C[C@H](NC(=O)c1cc2cc(Cl)ccc2n1C)C(=O)N[C@@H](C(=O)O)c1ccccc1,/,i,/,i,/,/,/,/,/,/
CCn1ncc(CN2CCCC(CNC(=O)c3ccc(F)cc3)C2)c1C (stereo not drawn),-6.2*,i,7,i,0.016,0.0052,0.028,0.0075,0.017,0.011
CC(C)CCn1c(=S)[nH]c2ncccc2c1=O,51*,i,/,i,0.012*,0.08*,0.075*,0.067*,0.073*,0.059*
COc1ccc(-c2nc(C#N)c(NCc3ccccc3Cl)o2)cc1,0.065,i,0,i,/,/,/,/,/,/
CC(=O)Nc1ccc(S(=O)(=O)N(C)CC(=O)OCC(=O)N(C)c2ccccc2)cc1,/,i,/,i,/,/,/,/,/,/
O=c1[nH]c2cc3c(cc2cc1CN(Cc1nnnn1CC1CCCO1)C1CCCCC1)OCO3 (stereo not drawn),7.4*,i,/,i,0.0057,?,0.025*,0.0068,0.016*,?
CC(C)[C@H](NC(=O)C1CCN(S(=O)(=O)c2ccc(F)cc2)CC1)C(=O)N1CCCCCC1,/,i,/,i,/,/,/,/,/,/
CCOc1ccccc1N1CCN(C(=O)/C=C/c2cccc([N+](=O)[O-])c2)CC1,-3.8*,i,3,i,0.0054,0.0048,0.027*,0.0057*,0.017*,?
Cc1noc(/C=C/N(C)C)c1S(=O)(=O)N1CCCC(C(=O)NC2CCCCC2)C1 (stereo not drawn),-0.012,i,-2,i,/,/,/,/,/,/
CC(C)n1c(O)c(N=NC(=O)CNC(=O)CCc2ccccc2)c2ccccc21,1.9,i,/,i,/,/,/,/,/,/
Cc1csc(=O)n1CC(=O)OCC(=O)Nc1cc(S(=O)(=O)N2CCOCC2)ccc1Cl,/,i,/,i,/,/,/,/,/,/
CS(=O)(=O)Nc1ccc(C2=NN(C(=O)CCCC(=O)O)C(c3cccs3)C2)cc1 (stereo not drawn),/,i,/,i,/,/,/,/,/,/
COC(=O)c1ccc(C(=O)OC)c(NC(=O)c2cccnc2)c1,/,i,/,i,/,/,/,/,/,/
CCC(=O)Nc1c(C#N)c2nc3ccccc3nc2n1C1CCCCC1,1.5,i,-2,i,/,/,/,/,/,/
O=C(Nc1ccc(N2CCOCC2)cc1)C1CCCN(S(=O)(=O)c2cccc(C(F)(F)F)c2)C1 (stereo not drawn),1.2,i,4,i,/,/,/,/,/,/
N#C/C(=C\c1ccc(O)c([N+](=O)[O-])c1)c1nc2ccccc2s1,-6.2*,/,-74,/,0.0079,0.006,0.032,0.007,0.013*,0.01
CC(/C=N/n1c(-c2ccccn2)n[nH]c1=S)=C\c1ccccc1,8.4*,i,-3,i,0.0067,0.029*,0.03,0.013*,?,0.011
CC(C)N(Cc1nc(-c2ccc(Cl)cc2)no1)Cc1nccn1C,0.0042,i,9,i,/,/,/,/,/,/
COc1ccc(OC)c(Nc2c3c(nc4ccccc24)CCC3)c1,/,i,/,i,/,/,/,/,/,/
Cc1ccc(C(=O)NN2C(=O)/C(=C/c3cn(C)c4ccccc34)SC2=S)cc1,-3.7*,i,-234,i,0.0046*,0.0039,0.026*,0.0051*,0.025*,0.0089
O=C(Cc1ccccc1)Nc1ccc(Cl)cn1,/,i,/,i,/,/,/,/,/,/
Cc1cccc(N=C2NN=C(c3ccccc3F)CS2)c1C,11*,i,-6,i,0.011,0.013*,0.037,0.018*,0.026*,?
SMILES,KCC2 mod,CHT allo act,Rad51 HR inh,CHT inh,KCC2 secondary,KCC2 bumet counter,KCC2 secondary2,HEK293 Tl flux,KCC2 retest ouab,HEK293 Tl flux2
CC(=O)Nc1ccc(NC(=O)c2ccc(COc3ccccc3Br)o2)cc1,/,i,/,i,/,/,/,/,/,/
COc1ccc(N2CCN(C(=O)C3CCC(Cn4c(=S)[nH]c5ccccc5c4=O)CC3)CC2)cc1 (stereo not drawn),2.8*,i,0,i,0.0065,0.014*,0.038,0.014*,?,0.015*
CCOC(=O)c1cc2c(ccn2C)n1CC(=O)N1CCC(Cc2ccccc2)CC1,-5.9*,i,-2,i,0.011,0.0057,?,0.0079,0.016*,0.012
S=C(NCCc1ccccc1)N/N=C/c1cccc(Cl)c1Cl,4.4*,i,-1,i,0.0061,0.013*,0.039*,0.011*,0.03*,0.011
CCOc1ccccc1N(C)C(=O)Cn1ncc2c([nH]c3ccc(C)cc32)c1=O,/,i,/,i,/,/,/,/,/,/
CC1CCC(C(C)C)C(OC(=O)Cn2c(-c3ccc(Br)cc3)[n+](C)c3ccccc32)C1 (stereo not drawn),-0.27,i,2,i,/,/,/,/,/,/
N#Cc1c(NC(=O)CN2C(=O)c3ccccc3C2=O)oc(-c2ccccc2)c1-c1ccccc1,-0.7,i,-8,i,/,/,/,/,/,/
Cn1cc(/C=C2\SC(=O)NC2=S)c2ccccc21,21*,i,-21,i,0.013*,0.028*,0.03,0.018*,0.034*,?
CN1CCN(CCCNC(=O)c2ccc(/C=C3\Sc4ccccc4N(Cc4ccc(F)cc4)C3=O)cc2)CC1,2.7*,/,5,/,0.0089,0.0051,0.033,0.0077,0.019,0.012
C=CCSc1nc(O)c(CC)c(=O)n1C(C)CC (stereo not drawn),/,i,/,i,/,/,/,/,/,/
C(=N\NC1=Nc2cccc3cccc1c23)/c1ccccc1,-0.054,i,-15,i,/,/,/,/,/,/
COc1nc(Nc2ccc([N+](=O)[O-])cc2)nc(NC(C)C)n1,-0.71,i,4,i,/,/,/,/,/,/
O=C(CN1c2ccccc2S(=O)(=O)c2ccccc21)Nc1ccccc1F,/,i,/,i,/,/,/,/,/,/
COc1ccc(N(CC(=O)N2CCC(Cc3ccccc3)CC2)S(C)(=O)=O)cc1,-5*,i,-6,i,0.006,0.0038,?,0.0061*,0.015*,0.01
